Drawing on ChEMBL document CHEMBL1142695, “Discovery of functionally selective 7,8,9,10-tetrahydro-7,10-ethano-1,2,4-triazolo[3,4-a]phthalazines as GABA A receptor agonists at the alpha3 subunit” (J Med Chem, 2005), this text covers Efficacy and Ki for 16 compounds.

Molecules are shown by their SMILES.

Holding throughout (type): cell-based
Experiment [1] concerns the target GABA-A receptor; alpha-1/beta-3/gamma-2 (Homo sapiens) (UniProt P14867+P18507+P28472). The experiment is described as follows: Efficacy was measured as modulation of the current in response to GABA at hGABA alpha-1-beta-3-gamma-2 receptor expressed in Xenopus oocytes. To be noted: Oocyte. The gist of the method:
(§1)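 Two-electrode voltage clamp on Xenopus oocytes expressing each receptor combination. […] Value is percent increase or decrease of the EC20 GABA current.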

The target in experiment [2] is T1, GABA-A receptor; alpha-3/beta-3/gamma-2 (Homo sapiens, UniProt P18507+P28472+P34903).
T1 sequence (P18507 whole entry): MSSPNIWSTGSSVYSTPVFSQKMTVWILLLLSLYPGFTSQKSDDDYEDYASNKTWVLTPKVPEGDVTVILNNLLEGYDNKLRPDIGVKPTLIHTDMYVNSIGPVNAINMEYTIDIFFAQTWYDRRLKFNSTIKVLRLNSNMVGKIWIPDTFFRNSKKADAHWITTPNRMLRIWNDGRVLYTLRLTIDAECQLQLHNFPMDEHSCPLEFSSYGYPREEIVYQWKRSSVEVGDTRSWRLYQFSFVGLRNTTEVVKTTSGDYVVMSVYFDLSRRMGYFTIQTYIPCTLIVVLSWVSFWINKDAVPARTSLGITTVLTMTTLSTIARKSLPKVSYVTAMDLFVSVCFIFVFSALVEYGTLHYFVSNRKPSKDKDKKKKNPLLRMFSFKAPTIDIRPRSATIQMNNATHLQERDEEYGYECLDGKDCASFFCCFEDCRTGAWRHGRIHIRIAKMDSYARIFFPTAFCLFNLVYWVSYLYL
T1 sequence (P28472 whole entry): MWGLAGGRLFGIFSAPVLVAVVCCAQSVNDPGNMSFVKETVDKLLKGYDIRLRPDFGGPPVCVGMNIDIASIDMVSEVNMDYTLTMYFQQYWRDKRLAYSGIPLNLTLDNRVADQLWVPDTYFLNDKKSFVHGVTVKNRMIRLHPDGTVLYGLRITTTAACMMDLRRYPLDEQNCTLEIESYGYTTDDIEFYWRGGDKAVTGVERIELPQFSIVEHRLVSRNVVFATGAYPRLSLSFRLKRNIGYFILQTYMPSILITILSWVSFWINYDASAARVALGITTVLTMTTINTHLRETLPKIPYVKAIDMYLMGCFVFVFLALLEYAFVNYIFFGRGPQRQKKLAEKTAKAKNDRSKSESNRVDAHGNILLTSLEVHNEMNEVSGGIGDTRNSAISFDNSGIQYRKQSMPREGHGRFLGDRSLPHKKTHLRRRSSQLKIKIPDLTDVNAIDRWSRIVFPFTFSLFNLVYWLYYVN
T1 sequence (P34903 whole entry): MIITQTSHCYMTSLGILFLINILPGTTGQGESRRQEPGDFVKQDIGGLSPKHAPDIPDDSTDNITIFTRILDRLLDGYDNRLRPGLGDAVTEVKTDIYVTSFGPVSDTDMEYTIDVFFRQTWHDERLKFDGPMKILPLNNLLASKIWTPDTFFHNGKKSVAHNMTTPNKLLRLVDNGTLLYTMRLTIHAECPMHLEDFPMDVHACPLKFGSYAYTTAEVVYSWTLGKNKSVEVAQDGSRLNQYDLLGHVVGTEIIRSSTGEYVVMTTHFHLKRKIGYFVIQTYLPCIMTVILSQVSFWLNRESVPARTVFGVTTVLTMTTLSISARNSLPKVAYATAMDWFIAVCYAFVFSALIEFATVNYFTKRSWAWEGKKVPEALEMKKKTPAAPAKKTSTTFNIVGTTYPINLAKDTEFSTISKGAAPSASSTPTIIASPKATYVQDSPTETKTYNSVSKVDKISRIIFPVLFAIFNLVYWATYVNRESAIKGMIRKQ
The experiment is described as follows: Inhibition of [3H]Ro-151788 binding to recombinant human gamma-aminobutyric-acid A receptor alpha-3-beta-3-gamma-2 subtype expressed in L (tk-) cells.

Experiment [3] concerns the target T2, GABA-A receptor; alpha-2/beta-3/gamma-2 (Homo sapiens, UniProt P18507+P28472+P47869).
T2 sequence (P18507 whole entry): T1 sequence (P18507 whole entry)
T2 sequence (P28472 whole entry): T1 sequence (P28472 whole entry)
T2 sequence (P47869 whole entry): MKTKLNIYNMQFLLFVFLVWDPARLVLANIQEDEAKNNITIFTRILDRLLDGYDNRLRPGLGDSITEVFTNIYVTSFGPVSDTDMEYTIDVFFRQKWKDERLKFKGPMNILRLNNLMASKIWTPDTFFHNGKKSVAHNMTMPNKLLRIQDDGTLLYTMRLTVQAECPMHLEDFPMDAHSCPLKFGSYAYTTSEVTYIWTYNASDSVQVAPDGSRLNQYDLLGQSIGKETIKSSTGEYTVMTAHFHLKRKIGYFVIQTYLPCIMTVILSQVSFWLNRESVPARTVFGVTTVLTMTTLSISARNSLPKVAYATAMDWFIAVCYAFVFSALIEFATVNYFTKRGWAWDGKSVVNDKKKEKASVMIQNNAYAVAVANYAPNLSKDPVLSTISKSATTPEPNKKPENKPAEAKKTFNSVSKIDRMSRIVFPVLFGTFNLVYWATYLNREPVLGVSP
As to the kind of experiment: Inhibition of [3H]Ro-151788 binding to recombinant human gamma-aminobutyric acid A receptor alpha-2-beta-3-gamma-2 subtype expressed in L (tk-) cells.

Experiment [4] concerns the target GABA-A receptor; alpha-3/beta-3/gamma-2 (Homo sapiens) (UniProt P18507+P28472+P34903). The experiment is described as follows: Efficacy was measured as modulation of the current in response to GABA at hGABA alpha-3-beta-3-gamma-2 receptor expressed in Xenopus oocytes. The settings on record: Oocyte. The gist of the method:
as §1

In experiment [5] the target is T3, GABA-A receptor; alpha-1/beta-3/gamma-2 (Homo sapiens, UniProt P14867+P18507+P28472).
T3 sequence (P14867 whole entry): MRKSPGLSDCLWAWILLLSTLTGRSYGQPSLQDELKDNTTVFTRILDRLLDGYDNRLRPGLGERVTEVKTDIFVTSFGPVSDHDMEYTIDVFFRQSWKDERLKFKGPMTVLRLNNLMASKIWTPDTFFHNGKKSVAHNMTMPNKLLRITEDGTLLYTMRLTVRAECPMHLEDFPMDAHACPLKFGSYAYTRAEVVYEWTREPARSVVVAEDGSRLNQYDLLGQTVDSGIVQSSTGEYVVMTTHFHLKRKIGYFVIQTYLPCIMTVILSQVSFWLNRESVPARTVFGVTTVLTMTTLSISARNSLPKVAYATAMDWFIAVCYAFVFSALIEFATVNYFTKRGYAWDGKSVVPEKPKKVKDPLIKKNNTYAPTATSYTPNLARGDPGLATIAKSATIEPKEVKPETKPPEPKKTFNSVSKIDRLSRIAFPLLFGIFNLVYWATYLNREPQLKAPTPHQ
T3 sequence (P18507 whole entry): T1 sequence (P18507 whole entry)
T3 sequence (P28472 whole entry): T1 sequence (P28472 whole entry)
As to the kind of experiment: Inhibition of [3H]Ro-151788 binding to recombinant human gamma-aminobutyric-acid A receptor alpha-1-beta-3-gamma-2 subtype expressed in L (tk-) cells.

In experiment [6] the target is T4, GABA-A receptor; alpha-5/beta-3/gamma-2 (Homo sapiens, UniProt P18507+P28472+P31644).
T4 sequence (P18507 whole entry): T1 sequence (P18507 whole entry)
T4 sequence (P28472 whole entry): T1 sequence (P28472 whole entry)
T4 sequence (P31644 whole entry): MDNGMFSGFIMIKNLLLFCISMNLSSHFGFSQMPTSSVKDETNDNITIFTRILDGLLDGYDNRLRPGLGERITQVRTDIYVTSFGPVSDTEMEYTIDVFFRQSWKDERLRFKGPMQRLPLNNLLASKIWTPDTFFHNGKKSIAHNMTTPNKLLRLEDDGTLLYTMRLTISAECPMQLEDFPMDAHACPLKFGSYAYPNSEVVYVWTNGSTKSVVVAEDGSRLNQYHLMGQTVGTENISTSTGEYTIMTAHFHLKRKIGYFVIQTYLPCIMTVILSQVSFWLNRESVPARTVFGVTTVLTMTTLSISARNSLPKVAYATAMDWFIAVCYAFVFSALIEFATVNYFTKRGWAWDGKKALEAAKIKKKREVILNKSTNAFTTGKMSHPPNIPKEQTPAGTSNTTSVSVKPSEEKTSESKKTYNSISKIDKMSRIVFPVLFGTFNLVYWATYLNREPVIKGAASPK
As to the kind of experiment: Inhibition of [3H]Ro-151788 binding to recombinant human gamma-aminobutyric-acid A receptor alpha-5-beta-3-gamma-2 subtype expressed in L (tk-) cells.

`CCOc1cccnc1COc1nn2c(-c3ccccc3)nnc2c2c1C1CCC2CC1`: the Efficacy is 66% in experiment [1] and 46% in experiment [4]. Also, the Ki – broadly, a dissociation constant, usually derived from enzyme kinetics or from competition with a known ligand – in experiment [2] stood at 1.1 nM; in experiment [3] it was 2.8 nM; in experiment [5], 3.9 nM; in experiment [6], 0.36 nM.
For the compound `COc1cccc(-c2nnc3c4c(c(OCc5ccccn5)nn23)C2CCC4CC2)c1`, the Efficacy in experiment [1] was 51%; in experiment [4], 43%. The Ki in experiment [2] was determined as 29 nM; in experiment [3], 79 nM; in experiment [5], 140 nM; in experiment [6], 6 nM.
For the compound `c1ccc(-c2nnc3c4c(c(OCc5cccnc5)nn23)C2CCC4CC2)cc1`, the Efficacy in experiment [1] is 51%; in experiment [4] it was 20%. Besides, the Ki in experiment [2] was found to be 25 nM; in experiment [3] it was 68 nM; in experiment [5] it was 150 nM; in experiment [6], 6.5 nM.
For the compound `c1ccc(Cn2ccnc2COc2nn3c(-c4ccccc4)nnc3c3c2C2CCC3CC2)cc1`, the Efficacy in experiment [1] was 73%; in experiment [4], 100%. Also, the Ki was 2 nM in experiment [2], 1.7 nM in experiment [3], 0.81 nM in experiment [5] and 0.21 nM in experiment [6].
Regarding `c1ccc(COc2cccnc2COc2nn3c(-c4ccccc4)nnc3c3c2C2CCC3CC2)cc1`, the Efficacy in experiment [1] is 178%; in experiment [4], 132%. Moreover, the Ki in experiment [2] stood at 20 nM; in experiment [3], 100 nM; in experiment [5] it was 160 nM; in experiment [6], 7 nM.
Regarding `Cn1ccnc1COc1nn2c(-c3ccccc3)nnc2c2c1C1CCC2CC1`, the Efficacy in experiment [1] and in experiment [4] was 24% in each case. Further, the Ki was 4.3 nM in experiment [2], 7.1 nM in experiment [3], 19 nM in experiment [5] and 0.45 nM in experiment [6].
For `CCCc1cccnc1COc1nn2c(-c3ccccc3)nnc2c2c1C1CCC2CC1`, the figures for the Efficacy in experiment [1] and in experiment [4] were 62% and 52%, respectively. Moreover, the Ki is 2.4 nM in experiment [2], 9.9 nM in experiment [3], 3.5 nM in experiment [5] and 3.1 nM in experiment [6].
With `Cc1ccc(COc2nn3c(-c4ccccc4)nnc3c3c2C2CCC3CC2)nc1`, the Efficacy in experiment [1] worked out at 100%; in experiment [4], 74%. The Ki was 15 nM in experiment [2], 17 nM in experiment [3], 56 nM in experiment [5] and 1.2 nM in experiment [6].
`c1ccc(-c2nnc3c4c(c(OCc5cscn5)nn23)C2CCC4CC2)cc1`: the Efficacy in experiment [1] and in experiment [4] was 33% in each case. Besides, the Ki in experiment [2] was 10 nM; in experiment [3] it was 21 nM; in experiment [5], 68 nM; in experiment [6], 1.2 nM.
Turning to `c1ccc(-c2nnc3c4c(c(OCc5nccs5)nn23)C2CCC4CC2)cc1`, the Efficacy in experiment [1] is 84%; in experiment [4], 27%. The Ki in experiment [2] was found to be 18 nM; in experiment [3] it was 35 nM; in experiment [5] it was 100 nM; in experiment [6], 2.7 nM.
As for `c1ccc(-c2nnc3c4c(c(OCc5ccncc5)nn23)C2CCC4CC2)cc1`, the Efficacy came out at 38% in experiment [1] and 17% in experiment [4]. Moreover, the Ki in experiment [2] stood at 13 nM; in experiment [3], 82 nM; in experiment [5], 140 nM; in experiment [6] it was 4.7 nM.
On to `COc1ccc(-c2nnc3c4c(c(OCc5ccccn5)nn23)C2CCC4CC2)cc1`, for which the Efficacy in experiment [1] came to 14%; in experiment [4] it was 33%. Further, the Ki in experiment [2] was 52 nM; in experiment [3], 74 nM; in experiment [5], 230 nM; in experiment [6], 4.2 nM.
Take `c1ccc(-c2nnc3c4c(c(OCn5cccn5)nn23)C2CCC4CC2)cc1`: the Efficacy was 76% in experiment [1] and 0% in experiment [4]. Moreover, the Ki in experiment [2] turned out to be 19 nM; in experiment [3] it was 43 nM; in experiment [5], 130 nM; in experiment [6] it was 2.7 nM.
Take `CCn1ccnc1COc1nn2c(-c3ccccc3)nnc2c2c1C1CCC2CC1`: the Efficacy in experiment [1] came to 26%; in experiment [4], 23%. The Ki in experiment [2] was 1 nM; in experiment [3], 2.3 nM; in experiment [5] it was 3.3 nM; in experiment [6], 0.29 nM.
On to `Cc1ccnc(COc2nn3c(-c4ccccc4)nnc3c3c2C2CCC3CC2)c1`, for which the values for the Efficacy in experiment [1] and in experiment [4] were 41% and 33%, respectively. For the same compound, the Ki in experiment [2] worked out at 18 nM; in experiment [3] it was 19 nM; in experiment [5], 93 nM; in experiment [6], 2 nM.
As to `Cc1ccc(C)c(COc2nn3c(-c4ccccc4)nnc3c3c2C2CCC3CC2)n1`, the Ki came to 3.6 nM in experiment [2], 8.7 nM in experiment [3], 27 nM in experiment [5] and 0.84 nM in experiment [6]. This compound displayed an Efficacy in experiment [4] of 12%.
